Consider 29 compounds from ChEMBL document CHEMBL1135732, “Synthesis and antitumor activity of several new analogues of penclomedine and its metabolites” (2002).

For experiment [1], the species on record is Mus musculus. Nature of the experiment: Tumor growth delay in comparison vehicle-treated control, difference in the median time poststaging for tumors of the treated (T) group to double twice in mass compared to the median of the control (C) group ce. The experiment is classed as functional. Summed up:
(§1)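 MX-1 human breast tumor (NCI repository), fragments of 30–40 mg from in vivo passage implanted subcutaneously in the axillary region. Groups of five mice dosed ip for 5 days once tumors reached about 300 mg, with compound as a suspension in aqueous hydroxypropyl cellulose. Tumors were caliper-measured in two dimensions twice weekly and converted to mass. Growth delay T−C was the difference in median time to two doublings versus vehicle controls. Regressions and tumor-free survivors were also recorded. The study ended when controls reached 1 g.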

Experiment [2] deals with Mus musculus. Nature of the experiment: In vivo optimal (ip) dosage (<LD10) against subcutaneously implanted human mammary tumor xenograft MX-1 on a five-successive day schedule in Athymic NCr-nu/nu mice. The experiment is classed as functional. The gist of the method:
(§2)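 Human MX-1 breast tumor fragments (30–40 mg) from in vivo passage implanted subcutaneously in the axillary region. Dosing ip as a suspension in aqueous hydroxypropyl cellulose, once daily for 5 days, beginning when tumors reached about 300 mg. Groups of five mice. Tumors caliper-measured in two dimensions twice weekly and converted to mass. Study ended when control tumors reached 1 g.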

The species named for experiment [3] is Mus musculus. Kind of experiment: Number of tumor-free survivors in a group of five mice. The experiment is classed as functional. Summed up:
as §2

Experiment [4] relates to Mus musculus. Kind of experiment: In vivo optimal (ip) dosage (<LD10) against subcutaneously implanted human mammary tumor xenograft MX-1 on a five-successive day schedule in Athymic NCr-nu/nu mice; Toxic. The experiment is classed as functional, organism-based. The gist of the method: as §1

`Oc1c(Cl)c(OCC(F)(F)F)nc(C(Cl)(Cl)Cl)c1Cl`: the T-C in experiment [1] was -0.2 days. In addition, in experiment [2], the Optimal dosage is reported as 90 mg kg-1 dose-1 day-1. This compound also came in with a Tumor-free in experiment [3] of 0 survivors/total.
In the same order, the values of `Oc1nc(C(Cl)(Cl)Cl)c(Cl)c(O)c1Cl` are -0.5 days, 40 mg kg-1 dose-1 day-1 and 0 survivors/total.
The like results for `COc1c(Cl)c(O)nc(C(Cl)(Cl)Cl)c1Cl` were, in that order, 0.8 days, 135 mg kg-1 dose-1 day-1 and 0 survivors/total.
In the same order, the values of `COc1nc(C(Cl)(Cl)Cl)c(Cl)c(OC)c1Cl` [PENCLOMEDINE] are greater than 49 days, 90 mg kg-1 dose-1 day-1 and 5 survivors/total.
Take `CC(=O)Oc1c(Cl)c(Cl)nc(C(Cl)(Cl)Cl)c1Cl`: the Optimal dosage result in experiment [4] was “Toxic”.
In experiment [1], `COc1c(Cl)c(C(Cl)(Cl)Cl)nc(C(Cl)(Cl)Cl)c1Cl` yielded a T-C of -0.8 days. This compound also gave an Optimal dosage in experiment [2] of 135 mg kg-1 dose-1 day-1. In addition, in experiment [3], the Tumor-free is given as 0 survivors/total.
The like results for `CCOc1nc(C(Cl)(Cl)Cl)c(Cl)c(O)c1Cl` were, in that order, 5.2 days, 60 mg kg-1 dose-1 day-1 and 0 survivors/total.
In the same order, the values of `CCCCOc1nc(C(Cl)(Cl)Cl)c(Cl)c(O)c1Cl` are -0.9 days, 135 mg kg-1 dose-1 day-1 and 0 survivors/total.
The like results for `COc1nc(C(Cl)(Cl)Cl)c(Cl)c(OC(C)=O)c1Cl` were, in that order, greater than 41 days, 90 mg kg-1 dose-1 day-1 and 5 survivors/total.
For `Oc1c(Cl)c(Cl)nc(C(Cl)(Cl)Cl)c1Cl`, the T-C in experiment [1] was 2 days. This compound had an Optimal dosage in experiment [2] of 50 mg kg-1 dose-1 day-1. In addition, in experiment [3], the Tumor-free was found to be 0 survivors/total.
The like results for `CCCCOc1c(Cl)c(OC)nc(C(Cl)(Cl)Cl)c1Cl` were, in that order, 20.5 days, 90 mg kg-1 dose-1 day-1 and 1 survivors/total.
The compound `COc1c(Cl)c(Cl)nc(C(Cl)(Cl)Cl)c1Cl` came in with a T-C in experiment [1] of 4.3 days. In experiment [2], this compound yielded an Optimal dosage of 50 mg kg-1 dose-1 day-1. In experiment [3], this compound displayed a Tumor-free of 0 survivors/total.
The like results for `CCCOc1c(Cl)c(OC)nc(C(Cl)(Cl)Cl)c1Cl` were, in that order, 5.4 days, 60 mg kg-1 dose-1 day-1 and 0 survivors/total.
Turning to `CC(=O)Oc1nc(C(Cl)(Cl)Cl)c(Cl)c(OC(C)=O)c1Cl`, the T-C in experiment [1] was -0.5 days. For the same compound, the Optimal dosage in experiment [2] worked out at 40 mg kg-1 dose-1 day-1. This compound yielded a Tumor-free in experiment [3] of 0 survivors/total.
The like results for `CCCCOc1nc(C(Cl)(Cl)Cl)c(Cl)c(OC)c1Cl` were, in that order, -0.8 days, 135 mg kg-1 dose-1 day-1 and 0 survivors/total.
`CC(C)Oc1nc(C(Cl)(Cl)Cl)c(Cl)c(OC(C)C)c1Cl` registered a T-C in experiment [1] of -0.7 days. The Optimal dosage in experiment [2] is reported as 135 mg kg-1 dose-1 day-1. This compound also registered a Tumor-free in experiment [3] of 0 survivors/total.
For `CCOc1nc(C(Cl)(Cl)Cl)c(Cl)c(OC)c1Cl`, the T-C in experiment [1] was greater than 38.6 days. Further, the Optimal dosage in experiment [2] was determined as 200 mg kg-1 dose-1 day-1. In experiment [3], this compound came in with a Tumor-free of 2 survivors/total.
`COc1nc(C(Cl)(Cl)Cl)c(Cl)c(Cl)c1Cl`: the T-C in experiment [1] is -1.4 days. Further, the Optimal dosage in experiment [2] came to 135 mg kg-1 dose-1 day-1. Also, in experiment [3], the Tumor-free is 0 survivors/total.
For `COc1c(Cl)c(OCC(F)(F)F)nc(C(Cl)(Cl)Cl)c1Cl`, the T-C in experiment [1] amounted to 1.2 days. This compound also displayed an Optimal dosage in experiment [2] of 90 mg kg-1 dose-1 day-1. Moreover, in experiment [3], the Tumor-free is on record as 0 survivors/total.
In the same order, the values of `CCCCOc1nc(C(Cl)(Cl)Cl)c(Cl)c(OCCCC)c1Cl` are -0.6 days, 135 mg kg-1 dose-1 day-1 and 0 survivors/total.
Turning to `CCOc1c(Cl)c(OC)nc(C(Cl)(Cl)Cl)c1Cl`, the T-C in experiment [1] was greater than 42.7 days. This compound also showed an Optimal dosage in experiment [2] of 90 mg kg-1 dose-1 day-1. Besides, the Tumor-free in experiment [3] is listed as 5 survivors/total.
With `COc1nc(C(Cl)(Cl)Cl)c(Cl)c(O)c1Cl`, the T-C in experiment [1] is greater than 37.2 days. The compound further showed an Optimal dosage in experiment [2] of 90 mg kg-1 dose-1 day-1. In addition, the Tumor-free in experiment [3] is 3 survivors/total.
In the same order, the values of `COc1nc(C(Cl)(Cl)Cl)c(Cl)c(OC(C)C)c1Cl` are greater than 35.2 days, 60 mg kg-1 dose-1 day-1 and 2 survivors/total.
The like results for `CCOc1nc(C(Cl)(Cl)Cl)c(Cl)c(OCC)c1Cl` were, in that order, greater than 41 days, 135 mg kg-1 dose-1 day-1 and 4 survivors/total.
In the same order, the values of `CCOc1nc(C(Cl)(Cl)Cl)c(Cl)c(OC(C)=O)c1Cl` are 1.4 days, 90 mg kg-1 dose-1 day-1 and 0 survivors/total.
Compound `FC(F)(F)COc1nc(C(Cl)(Cl)Cl)c(Cl)c(OCC(F)(F)F)c1Cl` came in with a T-C in experiment [1] of 0.4 days. Besides, in experiment [2], the Optimal dosage was found to be 135 mg kg-1 dose-1 day-1. In experiment [3], the Tumor-free is 0 survivors/total.
The like results for `Clc1c(Oc2ccccc2)nc(C(Cl)(Cl)Cl)c(Cl)c1Oc1ccccc1` were, in that order, 0.2 days, 135 mg kg-1 dose-1 day-1 and 0 survivors/total.
In the same order, the values of `CCOc1nc(C(Cl)(Cl)Cl)c(Cl)c(OC(=O)COC)c1Cl` are 17.8 days, 135 mg kg-1 dose-1 day-1 and 0 survivors/total.
In the same order, the values of `COc1c(Cl)c(Oc2ccccc2)nc(C(Cl)(Cl)Cl)c1Cl` are 2.3 days, 135 mg kg-1 dose-1 day-1 and 0 survivors/total.
